Data published in ChEMBL document CHEMBL1124248, “Preparation and antischistosomal and antitumor activity of hycanthone and some of its congeners. Evidence for the mode of action of hycanthone” (1988).
Where “and” joins values, the source holds several entries; their conditions need not be identical. Equal values may be shown once.

Experiments:
Type in all cases: functional
[1] = tested on: Mus musculus; assay: In vivo antitumor activity against p-388 lymphocytic leukemia in mice at 3.12 mg/kg
Summary of the method: (§1)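 Murine P388 lymphocytic leukemia model tested by the National Cancer Institute. Compound given once daily for 9 days; activity expressed as T/C.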

[2] = tested on: Mus musculus; assay: In vivo antitumor activity against p-388 lymphocytic leukemia in mice at 1.5 mg/kg; summary of the method: as §1
[3] = tested on: Mus musculus; assay: In vivo antitumor activity against p-388 lymphocytic leukemia in mice at 12.5 mg/kg; summary of the method: as §1
[4] = tested on: Mus musculus; assay: In vivo antitumor activity against p-388 lymphocytic leukemia in mice at 6.25 mg/kg; summary of the method: as §1
[5] = tested on: Schistosoma mansoni; assay: Incorporation of 0.9 M *10e6 [3H]uridine in hycanthone(HC) resistant Schistosoma mansoni
Summary of the method: (§2)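 Adult HC-resistant S. mansoni were treated in vitro, and [3H]uridine incorporation by the worms was measured. Values are % of control. Concentrations are given in M × 10^6.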

[6] = tested on: Schistosoma mansoni; assay: Incorporation of 0.9 M *10e6 [3H]uridine in hycanthone(HC) sensitive Schistosoma mansoni
[7] = tested on: Schistosoma mansoni; assay: Incorporation of 4.5 M*10e6 [3H]uridine in hycanthone(HC) sensitive Schistosoma mansoni
[8] = tested on: Schistosoma mansoni; assay: Incorporation of 4.5M*10e6 [3H]uridine in hycanthone(HC) resistant Schistosoma mansoni; summary of the method: as §2
[9] = tested on: Schistosoma mansoni; assay: Day 50% survival of worms in culture of HC resistant Schistosoma mansoni
Summary of the method: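 Adult HC-resistant S. mansoni were exposed in vitro and kept in culture. The value is the day by which 50% of worms were dead. Cultures were ended at different times in different experiments. Concentrations are given in M × 10^6.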

[10] = tested on: Schistosoma mansoni; assay: Day 50% survival of worms in culture of HC sensitive Schistosoma mansoni
[11] = tested on: Mus musculus; assay: In vivo antitumor activity against p-388 lymphocytic leukemia in mice at 50 mg/kg; summary of the method: as §1
[12] = tested on: Mus musculus; assay: In vivo antitumor activity against p-388 lymphocytic leukemia in mice at 6.25 mg/kg (Duplicate value); summary of the method: as §1
[13] = tested on: Mus musculus; assay: In vivo antitumor activity against p-388 lymphocytic leukemia in mice at 12.5 mg/kg (Duplicate value); summary of the method: as §1
[14] = tested on: Mus musculus; assay: In vivo antitumor activity against p-388 lymphocytic leukemia in mice at 25 mg/kg (Duplicate value); summary of the method: as §1
[15] = tested on: Schistosoma mansoni; assay: Incorporation of 1.3 M *10e6 [3H]uridine in hycanthone(HC) sensitive Schistosoma mansoni
[16] = tested on: Schistosoma mansoni; assay: Incorporation of 1.3 [3H]uridine in hycanthone(HC) resistant Schistosoma mansoni; summary of the method: as §2
[17] = tested on: Schistosoma mansoni; assay: Incorporation of 6.3 M*10e6 [3H]uridine in hycanthone(HC) sensitive Schistosoma mansoni
[18] = tested on: Schistosoma mansoni; assay: Incorporation of 1 M *10e6 [3H]uridine in hycanthone(HC) resistant Schistosoma mansoni; summary of the method: as §2
[19] = tested on: Schistosoma mansoni; assay: Incorporation of 5M*10e6 [3H]uridine in hycanthone(HC) resistant Schistosoma mansoni; summary of the method: as §2
[20] = tested on: Schistosoma mansoni; assay: Incorporation of 5M*10e6 [3H]uridine in hycanthone(HC) sensitive Schistosoma mansoni
[21] = tested on: Schistosoma mansoni; assay: Incorporation of 1 M *10e6 [3H]uridine in hycanthone(HC) sensitive Schistosoma mansoni
[22] = tested on: Mus musculus; assay: In vivo antitumor activity against p-388 lymphocytic leukemia in mice at 1.50 mg/kg; conditions: dose 1.5 mg/kg; summary of the method: as §1
[23] = tested on: Schistosoma mansoni; assay: Incorporation of 1.1 M *10e6 [3H]uridine in hycanthone(HC) resistant Schistosoma mansoni; summary of the method: as §2
[24] = tested on: Schistosoma mansoni; assay: Incorporation of 1.1 M *10e6 [3H]uridine in hycanthone(HC) sensitive Schistosoma mansoni
[25] = tested on: Schistosoma mansoni; assay: Incorporation of 5.5 M*10e6 [3H]uridine in hycanthone(HC) resistant Schistosoma mansoni; summary of the method: as §2
[26] = tested on: Schistosoma mansoni; assay: Incorporation of 5.5 M*10e6 [3H]uridine in hycanthone(HC) sensitive Schistosoma mansoni

Question: Which T/C [1] does the source give for `CNC(=O)OCc1ccc(NCCN(C)C)c2c(=O)c3cc(O)ccc3sc12` here?
Answer: Its T/C is 130.

Question: And the T/C [2]?
Answer: Its T/C is 134.

Question: And the T/C [3]?
Answer: The T/C was 112.

Question: What about the T/C [4] of the same molecule?
Answer: The T/C was 127.

Question: For `CCN(CC)CCNc1ccc(COC(=O)c2cc([N+](=O)[O-])cc([N+](=O)[O-])c2)c2sc3ccccc3c(=O)c12`, which Control [5] is on record?
Answer: The Control was 95%.

Question: What about the Control [6] of the same molecule?
Answer: The Control was 50%.

Question: And the Control [7]?
Answer: The Control was 0%.

Question: And the Control [8]?
Answer: Its Control is 105%.

Question: And the Effect [9]?
Answer: The Effect was greater than 17 days.

Question: And the Effect [10]?
Answer: Its Effect is 7 days.

Question: Which results are given for `CCN(CC)CCNc1ccc(COC(C)=O)c2sc3ccccc3c(=O)c12`?
Answer: T/C [11]: 118%; T/C [12]: 123%; T/C [13]: 129%; T/C [14]: 125%; Control [15]: 13%; Control [16]: 19%; Control [17]: 4%; Effect [9]: >15 days and 7 days; Effect [10]: 7 days

Question: `CCN(CC)CCNc1ccc(COC(=O)Nc2ccccc2)c2sc3ccccc3c(=O)c12` was tested. Which Control [18] did it give?
Answer: Its Control is 33%.

Question: What about the Control [19] of the same molecule?
Answer: The Control was 32%.

Question: And the Control [20]?
Answer: The Control was 7%.

Question: What about the Effect [9] of the same molecule?
Answer: The Effect was 12 days.

Question: And the Effect [10]?
Answer: Its Effect is 8 days.

Question: And the T/C [4]?
Answer: Its T/C is 111%.

Question: And the Control [21]?
Answer: The Control was 18%.

Question: Which results are given for `CCCNC(=O)OCc1ccc(NCCN(CC)CC)c2c(=O)c3ccccc3sc12`?
Answer: T/C [1]: 117%; T/C [22]: 99%; Control [23]: 100%; Control [24]: 40%; Control [25]: 56%; Control [26]: 22%; Effect [10]: >12 days and 10 days; T/C [4]: 134%
